Published values of several laboratories.
Compare with care: the assays were run in different laboratories.
CNR1: Cannabinoid receptor 1 (CNR1, Homo sapiens, UniProt P21554)
OPRK1: Kappa-type opioid receptor (OPRK1, Homo sapiens, UniProt P41145)
PFF0160c: Dihydroorotate dehydrogenase (quinone), mitochondrial (PFF0160c, Plasmodium falciparum, UniProt Q08210)

Compound	target	observed	action	technique	setting	measurement	result
CCCCCn1c(O)c(N=NC(=O)c2ccccc2)c2ccccc21	CNR1	β-arrestin recruitment	agonist	–	–	EC50	0.78 µM
NC(=O)c1ccc(C(=O)N[C@H]2CC[C@@]3(O)[C@H]4Cc5ccc(O)c6c5[C@@]3(CCN4CC3CC3)[C@H]2O6)s1	OPRK1	ligand displacement	–	radioligand	cell membranes	Ki	0.00191 µM
C=CCCCn1c(O)c(N=NC(=O)c2ccccc2)c2ccccc21	CNR1	β-arrestin recruitment	agonist	–	–	EC50	1.04 µM
CCCCCc1cc(O)c2c(c1)OC(C)(C)c1ccc(C)cc1-2	CNR1	cell-free assay	–	–	–	Ki	0.285 µM
CNC(=O)c1ccc(-c2cnn3ccc(C(=O)N(C)c4ccc(Cl)c(C(=O)O)c4)cc23)cc1	Serine/threonine-protein kinase WNK1 (WNK1, Homo sapiens, UniProt Q9H4A3)	enzyme activity	inhibitor	–	–	IC50	> 30 µM
CCn1ccc2c(Cc3ccc(C(F)(F)F)nc3)n(C)nc2c1=O	PFF0160c	enzyme activity	inhibitor	–	–	IC50	1.58 µM
CC(=O)S(=O)(=O)c1ccc(C(=O)N[C@H]2CC[C@@]3(O)[C@H]4Cc5ccc(O)c6c5[C@@]3(CCN4CC3CC3)[C@H]2O6)s1	OPRK1	ligand displacement	–	radioligand	cell membranes	Ki	0.00164 µM
CCn1cc(C2CC2)c2c(Cc3ccc(C(F)(F)F)c(F)c3)n(C)nc2c1=O	PFF0160c	enzyme activity	inhibitor	–	–	IC50	0.0126 µM
CCCCCCn1c(O)c(N=NC(=O)c2ccccc2)c2ccccc21	CNR1	ligand displacement	–	radioligand	cell membranes	Ki	1.15 µM
Cn1nc2c(=O)n(C3CC3)ncc2c1[C@](O)(c1ccc(C(F)(F)F)c(Cl)c1)C(F)(F)F	PFF0160c	enzyme activity	inhibitor	–	–	IC50	0.00794 µM
N#Cc1ccc(C(=O)N[C@H]2CC[C@@]3(O)[C@H]4Cc5ccc(O)c6c5[C@@]3(CCN4CC3CC3)[C@H]2O6)s1	OPRK1	ligand displacement	–	radioligand	cell membranes	Ki	0.00361 µM
CCNC(=O)c1nn(C)c(Cc2ccc(C(F)(F)F)nc2)c1C	PFF0160c	enzyme activity	inhibitor	–	–	IC50	5.2 µM
O=C(N[C@H]1CC[C@@]2(O)[C@H]3Cc4ccc(O)c5c4[C@@]2(CCN3CC2CC2)[C@H]1O5)c1ccc(F)s1	OPRK1	ligand displacement	–	radioligand	cell membranes	Ki	0.0022 µM
COC(=O)[C@@H](NC(=O)c1nn(Cc2ccc(F)cc2)c2ccccc12)C(C)C	CNR1	G protein activation	agonist	–	–	EC50	~0.004 µM
Cn1nc2c(=O)n(C3CC3)cc(C3CC3)c2c1Cc1ccc(C(F)(F)F)nc1	PFF0160c	enzyme activity	inhibitor	–	–	IC50	0.0398 µM
